# Only some compounds are listed: those with a hit (about 3.3% of all), similar ones and a draw of the others.
# HTRA1 inh: blocks human HTRA1 serine peptidase. inhibition, % at 5.96 µM. 340,000 tested, 0.5% active. Q92743. recombinant HTRA1, FP-rhodamine activity-based probe, fluorescence polarization; in the data active means inhibition above about 36%;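 further: 0% = enzyme with DMSO and 100% = wells lacking enzyme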
# Target sequence (Q92743 whole entry, looked up): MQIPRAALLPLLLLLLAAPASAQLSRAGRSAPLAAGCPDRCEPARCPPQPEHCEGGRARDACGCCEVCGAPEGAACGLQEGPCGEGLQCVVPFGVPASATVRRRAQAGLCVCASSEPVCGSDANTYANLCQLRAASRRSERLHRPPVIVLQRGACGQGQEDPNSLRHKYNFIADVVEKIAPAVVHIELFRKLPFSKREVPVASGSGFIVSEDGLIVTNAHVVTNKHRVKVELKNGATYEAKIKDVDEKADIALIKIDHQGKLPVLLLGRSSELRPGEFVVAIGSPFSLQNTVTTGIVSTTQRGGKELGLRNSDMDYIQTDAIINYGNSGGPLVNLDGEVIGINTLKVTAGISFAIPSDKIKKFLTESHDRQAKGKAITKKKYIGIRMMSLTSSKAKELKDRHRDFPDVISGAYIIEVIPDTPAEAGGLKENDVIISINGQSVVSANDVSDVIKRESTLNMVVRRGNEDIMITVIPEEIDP
# PRMT1 inh: inhibitors of human PRMT1; recombinant PRMT1, activity-based probe fluorescence polarization; inhibition, % at 2.79 µM; 370,000 tested, 1.3% active;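 active means inhibition above about 21% made by adding two undisclosed values, limit read from the data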
# SIAE primary: blocks human sialic acid acetylesterase; SIAE FP-Rh probe binding, fluorescence polarization; AID 1053197; 370,000 tested, 0.69% active; inhibition, % at 9.66 µM;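 active means inhibition above a cutoff: mean of compounds within the control limits plus 3 SD of those, cut at about 17% in these data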;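 further: 0% = plate median of compound wells and 100% = probe without SIAE protein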
# rCAG binder: molecules binding r(CAG) RNA repeats | r(CAG) RNA repeat, TO-PRO-1 dye displacement fluorescence | inhibition, % at 3 µM | 370,000 tested, 1.3% active;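 active means inhibition above the plate cutoff, the mean of all test compounds on that plate plus 3 SD, cut at about 35% in these data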;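 further: 0% = DMSO alone and 100% = 100 µM mitoxantrone as full dye displacement; higher means more dye released from RNA so lower well fluorescence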
# mABHD4 FP: inhibitors of mouse ABHD4; Q8VD66; purified mABHD4, FP-Rh probe fluorescence polarization; inhibition, % at 8.92 µM; 370,000 tested, 0.54% active;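 active means inhibition exceeding the mean over every tested compound plus 3 SD, cut at about 30% in these data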;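 further: 0% = plate median of compound wells and 100% = S159A mutant with DMSO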
#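 System: mouse ABHD4 enzyme, wild type / Medium: HEPES pH 7.0, NaCl, Pluronic buffer / Reagent: FP-Rh activity-based fluorescent probe / Control set: S159A mutant high control, sample median low control / Detection: fluorescence polarization with parallel and perpendicular emission, 525/598 nm / Schedule: 45 min + 60 min at 25 °C / Compound dosing: 8.92 µM, single dose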
# PRMT1 confirm: confirmation of human PRMT1 inhibitors; recombinant His-PRMT1, activity-based probe fluorescence polarization; 3,300 tested, 42% active; inhibition, % at 2.79 µM; shares compounds with PRMT1 inh;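 active means mean inhibition across replicates above the hit cutoff derived for the earlier primary screen, cut at about 22% in these data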
# * hit, by the source's call; . = not tested or not shown.
SMILES,HTRA1 inh,PRMT1 inh,SIAE primary,rCAG binder,mABHD4 FP,PRMT1 confirm
CCOc1ccc(N2C(=O)CC(NC3CCN(C(=O)c4cccs4)CC3)C2=O)cc1 (stereo not drawn),2.5,88.7*,-0.8,-2.4,-11.8,-3.0
CCOCC(=O)Nc1cc(S(=O)(=O)N2CCOCC2)ccc1N1CCCCC1,-1.2,40.9*,1.8,2.7,-2.2,7.3
O=C1c2cccc3cccc(c23)C(=O)N1Cc1cccnc1,1.0,2.4,-13.3,-1.5,2.1,.
Cc1cc(N2CCN(C(=O)OC(C)(C)C)C[C@H]2C)ccc1N1CC[C@@H](O)C1,.,61.0*,4.2,0.5,24.3,11.2
CCCCC(=O)OCC(=O)C1(O)Cc2c(O)c3c(c(O)c2C(OC2CC(NC(=O)C(F)(F)F)C(O)C(C)O2)C1)C(=O)c1c(OC)cccc1C3=O (stereo not drawn),26.8,24.8*,11.8,18.1,-2.2,15.1
S=C(c1ccc2c(c1)OCO2)N1CCOCC1,2.6,0.3,-1.1,-1.0,-0.4,.
Cc1cc(NC(=O)/C=C/c2ccccc2Cl)no1,2.1,0.5,4.8,2.2,-4.3,.
Cc1ccc(NC(=O)c2cc(N3C(=O)C=CC3=O)ccc2N2CCOCC2)cc1,-11.4,90.7*,0.1,5.8,2.2,89.0*
CC(C)C[C@H]1COc2cc(F)ccc2S(=O)(=O)N1C,.,2.9,1.3,1.6,5.5,.
Cc1ccc(-c2csc3nc(C)n(-n4cccc4)c(=O)c23)o1,0.0,26.1*,-3.5,1.3,-2.4,7.5
Cn1cnc([N+](=O)[O-])c1S(=O)(=O)c1ccc(Cl)cc1,1.5,44.4*,3.9,3.2,0.6,17.9
COc1ccc(CCNC(=O)COc2ccc(S(=O)(=O)N3CCOCC3)cc2C)cc1,2.9,-0.7,-0.7,-2.0,2.8,.
COc1ccc(NC(=O)CSc2nnc(-c3ccco3)c(-c3ccco3)n2)cc1OC,-3.8,7.8,12.3,12.6,15.7,.
CN1CCCC(C#CC(O)(c2ccccc2)c2ccccc2)C1 (stereo not drawn),-4.0,4.4,0.9,-1.4,6.6,.
O=C(CSc1nc2c(c(C(F)(F)F)n1)CCc1ccccc1-2)NCc1ccco1,-10.5,26.4*,-9.8,3.9,-10.8,3.2
COC1=CC(=O)c2ccccc2C1=O,-1.1,.,.,.,.,.
CCOC(=O)c1c(-c2ccc(C)o2)csc1NC(=O)CN1CCN(CC)CC1,-9.8,78.6*,2.5,-3.2,1.9,2.9
O=C(CSCc1ccccc1)Nc1ccccc1C(=O)Nc1ccc(C(=O)O)cc1,-3.3,-5.6,-1.4,13.5,-5.8,.
O=C1CC(N2CCN(c3ccc(Cl)cc3)CC2)C(=O)N1c1ccc(F)cc1 (stereo not drawn),-2.9,2.9,2.8,1.8,-1.3,.
O=C1CSC(=S)N1/N=C/c1ccc2c(c1)OCCO2,2.5,27.4*,-3.5,13.4,-3.8,10.2
COc1ccc(NC(=O)CC2SC(=O)NC2=O)cc1 (stereo not drawn),8.9,52.5*,0.0,14.4,4.4,65.5*
CC(=Nc1cccc(O)c1)c1sc2ccccc2c1O,1.8,20.1,6.7,0.6,-1.1,.
COC(=O)[C@]12C[C@H](CC(=O)NCCC(C)C)C(=O)N(Cc3ccc(Cl)cc3Cl)C1=C[C@H](C(C)(C)C)O[C@@H]2C,.,8.0,-2.2,9.1,-8.8,.
Cc1cc(C)nc(NS(=O)(=O)c2ccc(N=Cc3c(C)[nH]n(-c4ccccc4)c3=O)cc2)n1,-4.2,-2.3,14.3,14.3,9.2,.
Cc1cc(C)nc(SCCc2ccncc2)n1,0.6,29.6*,-5.5,2.4,7.7,11.2
SMILES,HTRA1 inh,PRMT1 inh,SIAE primary,rCAG binder,mABHD4 FP,PRMT1 confirm
CCN(CC)CCSc1nc2c([nH]1)c(=S)n(C)c(=O)n2C,4.5,41.9*,-0.6,3.6,-2.0,2.7
COc1ccc(OC)c(CN2C(=O)c3ccnn3CC2(C)c2nnnn2C2CCCC2)c1 (stereo not drawn),.,-0.8,2.0,7.5,4.0,.
COc1cc(C2CC(=O)N3CN(c4ccccc4C)CSC3=C2C#N)cc(OC)c1OC (stereo not drawn),.,38.5*,-7.8,21.3,8.4,45.8*
CCN(CC)C(=O)CC[C@@H]1CC[C@]2(CCCN(S(C)(=O)=O)C2)O1,.,8.7,-1.1,0.0,0.6,.
O=C(COC(=O)c1cc(Br)ccc1O)Nc1cc(S(=O)(=O)N2CCCC2)ccc1Cl,-24.4,45.3*,-27.1,11.6,-21.6,22.5*
COCCN(C(=O)CCCc1nc2ccccc2s1)c1c(N)n(CC(C)C)c(=O)[nH]c1=O,-0.8,35.5*,6.0,2.3,4.7,27.1*

# Screening data as filed in PubChem BioAssay.
